Screen size: about 2,500 compounds; about 460 (18%) were called active. Only a sample is shown. Values without a mark were called inactive.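 Rule for the calls: active = mean activation above a cutoff of low control average plus 3 SD from the earlier screen (cut at about 12% in these data); inactive = the rest.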

The assay is described as follows: compound fluorescence interference without thin filaments, confirmation, artefact control for cardiac RTF calcium sensitizer project, biochemical (AID 504382). Conditions: IANBD fluorescence interference counterscreen, buffer, EC20 Ca2+; at 7.2 µM; active compounds read high; scaled: EC20 calcium 0, EC100 calcium 100. In a few lines:
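timing = compound incubation 15 min at 25 °C before fluorescence reading | technique = fluorescence at 480 nm excitation, 540 nm emission | evaluation = interference relative to controls | replication = triplicate wells per compound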
For orientation: A counterscreen serves to expose hits that act by an unwanted route or on another target.
On to `COc1cc(/C=N\NC(=O)CC(=O)NCCc2ccccc2)ccc1O`, for which the fluorescence artifact activation was 0.17%. In the case of `CCS(=O)(=O)N1Cc2ccccc2CC1C(=O)Nc1ccc(OC)cc1OC` (centres undefined), the fluorescence artifact activation was 0.07%.

In the case of `COc1ccc(COc2cc(-c3cccc(OC)c3)nc3ccc(NC(=O)c4ccc(C)cc4)cc23)cc1`, the fluorescence artifact activation was 0.13%. For `CCOC(=O)N1CCC(Nc2cccc(SC)c2)CC1`, the fluorescence artifact activation is 97.8% (active). In the case of `O=C1N/C(=C\c2ccsc2)C(=O)N1Cc1ccc(F)cc1` it was 0.11%; in that of `O=C(c1ccccc1Nc1ccc(SC(F)F)cc1)N1CCCCC1`, 0.06%; in that of `CCN(CC)CCN1C(=O)c2cccc3cc(N)cc(c23)C1=O`, 24.6% (active). For `O=C(Nc1cc2c(cc1Br)OCCCO2)c1cccnc1` the value was -0.06%.

As to `CN(C)c1ccc(/C=C(/C#N)C(=O)Nc2nc3c(s2)CCN(Cc2ccccc2)C3)cc1`, the fluorescence artifact activation is 0.06%. On to `O=C(CNC(=O)C12CC3CC(CC(C3)C1)C2)OCC(=O)N1CCCCC1`, for which the fluorescence artifact activation is 0.38%. As for `CCOC(=O)C1=C(C)N=c2s/c(=C\c3ccc(OCC(=O)O)cc3)c(=O)n2C1c1ccc(Cl)cc1` (centres undefined), the fluorescence artifact activation is 0.05%. In the case of `CC(NC(=O)COc1ccc(N(C)S(=O)(=O)c2ccccc2)cc1)c1ccccc1` (centres undefined) it was 0.07%; in that of `N#C/C(=C\c1c[nH]c2ccccc12)C(=O)Nc1ncc(Cc2ccc(Cl)cc2Cl)s1`, 5.66%; in that of `COc1ccc(N/C=C\C(=O)c2ccc(Br)cc2)cc1OC`, 15.4% (active).

As for `CC(=O)N1CCc2c(sc(NC(=O)C3CCCN3S(=O)(=O)c3cccs3)c2C(N)=O)C1` (centres undefined), the fluorescence artifact activation was 9.49%. `CC1C2(C)OC(=N)C(C#N)(C(C)O2)C1(C#N)C#N` (centres undefined): the fluorescence artifact activation is 0.64%. `Cc1cc[n+](-c2[nH]c(=O)sc2/C=N/NC([S-])=Nc2ccccc2)cc1C`: the fluorescence artifact activation is 0.4%. Take `Nc1ccc2c(O)cc(S(=O)(=O)O)cc2c1`: the fluorescence artifact activation is 0.19%.

Consider `Cc1cc([N+](=O)[O-])nn1CC(=O)Nc1c(C)n(C)n(-c2ccccc2)c1=O`, for which the fluorescence artifact activation is 3.39%. For `Cc1ccc(-c2nc3ncccn3c2Nc2ccc3c(c2)OCCO3)o1`, the fluorescence artifact activation was 73.3% (active). For `Cc1ccc(-c2csc(NC(=O)CSc3nc4ccccc4o3)n2)cc1` the value was 0.77%; for `COc1ccccc1-[n+]1c(C)cc(/C=C2\Sc3ccccc3N2C)cc1C`, 0.15%. In the case of `C/C(Cn1cnc([N+](=O)[O-])n1)=N\NC(=O)c1cccc(F)c1`, the fluorescence artifact activation is 0.05%.

With `c1ccc(Cn2c(-c3ccccc3)nc3nc4ccccc4nc32)cc1`, the fluorescence artifact activation was 6.17%.

Take `CCOC(=O)c1c(/N=C/c2cccc([N+](=O)[O-])c2O)sc(C)c1C`: the fluorescence artifact activation was 2.1%. In the case of `O=C(NN1C(=O)c2ccccc2NC1c1ccco1)c1ccccc1` (centres undefined) it was 0.03%. For `C#CCN1C(=O)S/C(=C/C=C/c2ccc(N(C)C)cc2)C1=O` the value was 0.36%; for `Cc1cc(/C=C2/C(=O)N(C)C(=S)N2C)ccc1N1CCCC1`, 23.6% (active); for `CCOC(=O)c1cnc(SC)nc1Oc1cccc(NS(=O)(=O)c2ccc(Cl)cc2)c1`, 0.07%. In the case of `Cc1nnc(-c2ccccc2)c(=O)n1/N=C/c1c(O)ccc2ccccc12` it was 0.11%. In the case of `CCOc1cc2c(cc1/C=C/c1noc(C)c1[N+](=O)[O-])OC(C)C2` (centres undefined), the fluorescence artifact activation is 145% (active). For `O=C(Cn1cnc2c(cnn2-c2ccccc2)c1=O)Nc1ccc(S(=O)(=O)N2CCOCC2)cc1` the value was 7.41%; for `COC(=O)CN1C(=S)N(c2ccc(OC)cc2)C(=O)/C1=C/c1ccc(N2CCOCC2)cc1`, -0.04%; for `Cc1ccc(C(C(=O)NC2CCCC2)N(C(=O)Cc2cccs2)c2cccc(C)c2C)o1` (centres undefined), 0%. For the compound `Cc1sc(NC(=O)CSc2nnc(C(C)C)n2C)c(C#N)c1C`, the fluorescence artifact activation is 21.9% (active). As to `Nc1ccc(S(N)(=O)=O)cc1N`, the fluorescence artifact activation is 196% (active). In the case of `CCCN1C=CC(=CC=C(C#N)C#N)C=C1` it was 4.48%; in that of `C=CCNc1nnc(SCC(=O)N2CCC(C(N)=O)CC2)s1`, 2.23%. As to `Cc1sc2nc(COC(=O)c3cccc(S(=O)(=O)N(C)c4ccccc4)c3)[nH]c(=O)c2c1C`, the fluorescence artifact activation is 0.1%.

On to `C=CCNc1sc(C(=O)c2ccc(Br)s2)c(N)c1C#N`, for which the fluorescence artifact activation is 37% (active). For `O=C(c1ccccc1)N1C(=O)C(c2ccccc2)Oc2ccccc21` (centres undefined) the value was -0.12%; for `CCn1c(NC(=O)Nc2cccc(C)c2C)cc2sccc21`, 0.08%. For `O=C(O)C1CC(O)CN1C(=O)c1ccco1` (centres undefined) the value was 0.06%; for `CCCCCC(C)NC(=S)NC(=O)c1cc(S(=O)(=O)N2CCOCC2)ccc1C` (centres undefined), 0.05%. For `Cc1ccc(C(=O)Nc2ccc3c(c2)ncn3C)cc1` the value was 2.41%; for `NC(=O)c1ccc(NC(=O)COC(=O)c2c3c(nc4ccccc24)/C(=C\c2ccc4c(c2)OCO4)CCC3)cc1`, 0.16%; for `CCC(C)n1ncn(-c2ccc(N3CCN(c4ccc(OCC5COC(Cn6cncn6)(c6ccc(Cl)cc6Cl)O5)cc4)CC3)cc2)c1=O` (centres undefined), 121% (active). With `CCOc1c2ccc(C(=O)NCCc3cccs3)cc2nn1CC`, the fluorescence artifact activation was 0.58%. For `COc1cc(NC(=O)C2CCCCN2)ccc1OCC(C)C` (centres undefined) the value was 2.06%. For `O=S(=O)([N-]c1nc2ccccc2nc1-[n+]1ccc(-c2ccncc2)cc1)c1ccccc1` the value was 0.08%. In the case of `O=C/C(=C\Nc1ccc(S(=O)(=O)CCO)cc1)c1nc2cc(Cl)ccc2o1` it was 20.2% (active); in that of `Cc1occc1C(=O)Nc1cccc([N+](=O)[O-])c1`, 11.4%.

Regarding `Cc1cc(=O)oc2c3c(cc(OCC(=O)NCc4ccccn4)c12)OC(C)(C)CC3`, the fluorescence artifact activation is 0.25%. In the case of `Fc1ccc(C2=CC(c3ccc(Br)o3)n3ncnc3N2)cc1` (centres undefined) it was 0.34%; in that of `O=C1CCC(=O)N1CC(O)COc1ccccc1` (centres undefined), 61.5% (active); in that of `O=C(N/N=C/c1sc2ccccc2c1O)c1ccccc1`, 9.97%. Regarding `COc1cccc(C2C=C(c3ccc(Br)s3)Nc3ncnn32)c1OC` (centres undefined), the fluorescence artifact activation was -0.01%.

`COc1ccc(N=C2NC(=O)S/C2=C\c2ccc(N(C)C)cc2)cc1`: the fluorescence artifact activation was 9.11%. As for `O=C(c1ccc(F)cc1)N1CCN=C1c1ccccc1`, the fluorescence artifact activation was 0.24%.

Source of the values: PubChem BioAssay AID504382 (The Scripps Research Institute Molecular Screening Center, 2011).
